Bioassay records: PubChem, Sanford-Burnham Center for Chemical Genomics
Sampled rows, rich in hits. Any-hit rate of the full collection: about 0.77%.
mIAP act – mouse IAP activation; 0.24% of 330,000 active; activation factor at 10 µM; muIAP, CDP-Star luminescence, 30 min; active compounds read high; 1 = vehicle-only enzyme signal, 0 = enzyme-free wells;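 active means activation factor of at least 2 at 20 µM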
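System: mouse IAP enzyme. Reagent: CDP-Star chemiluminescent phosphatase substrate. Benchmarks: DMSO wells, no-enzyme wells. Times: 30 min enzyme-substrate-compound incubation at room temperature. Detection: luminescence from enzymatic CDP-Star hydrolysis. Doses: test compounds delivered from DMSO solution.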
hIAP block – human IAP inhibition. P09923. purified IAP, CDP-Star luminescence, 30 min. inhibition, % at 10 µM. 0.12% of 330,000 active;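 active means inhibition reaching a set limit with compound at 10 µM in the primary screen, cut at about 35% in these data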;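 further: plate controls were DMSO wells with enzyme for no effect and no-enzyme buffer wells for full effect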
Target sequence (P09923 whole entry, looked up): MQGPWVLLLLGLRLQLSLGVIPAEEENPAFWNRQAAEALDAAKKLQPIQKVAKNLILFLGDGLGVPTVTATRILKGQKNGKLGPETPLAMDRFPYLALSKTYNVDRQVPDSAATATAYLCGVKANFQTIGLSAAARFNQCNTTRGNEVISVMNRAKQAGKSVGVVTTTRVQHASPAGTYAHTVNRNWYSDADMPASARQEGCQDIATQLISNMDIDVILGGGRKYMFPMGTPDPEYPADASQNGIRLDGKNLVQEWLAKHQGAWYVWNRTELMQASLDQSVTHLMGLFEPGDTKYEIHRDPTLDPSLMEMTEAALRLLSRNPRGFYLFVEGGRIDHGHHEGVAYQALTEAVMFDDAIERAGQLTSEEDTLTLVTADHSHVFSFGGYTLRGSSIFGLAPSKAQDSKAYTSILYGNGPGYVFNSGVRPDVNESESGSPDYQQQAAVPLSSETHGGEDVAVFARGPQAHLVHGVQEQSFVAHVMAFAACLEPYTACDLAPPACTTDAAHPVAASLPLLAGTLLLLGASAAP
bIAP inh – intestinal alkaline phosphatase (bovine) inhibition. 190,000 tested, under 10 active. inhibition, % at 20 µM. purified bovine IAP, CDP-star luminescence, 30 min. AID 1019;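 active means over 50% inhibition of intestinal alkaline phosphatase at 20 µM in the single-dose screen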
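System: purified bovine intestinal alkaline phosphatase (IAP) enzyme; Input: IAP diluted 1/65,000,000 in the well; Measured by: CDP-star luminescence signal; Compound dosing: 20 µM single dose; Incubation: 30 min reaction at room temperature.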
mIAP block – blocks mouse intestinal alkaline phosphatase; purified mouse IAP, CDP-Star luminescence, 30 min; AID 2806; inhibition, % at 10 µM; 0.2% of 330,000 active;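 active means inhibition of at least 40% at 10 µM in the primary screen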;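 further: plate controls were DMSO with enzyme for no effect and no enzyme wells for full effect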
bIAP act – intestinal alkaline phosphatase (bovine) activation; purified bovine IAP, CDP-star luminescence, 30 min; active compounds read high; fold of DMSO-control signal, blank-subtracted; activation factor at 20 µM; 0.17% of 200,000 active;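 active means activation factor of 2 or more at 20 µM, a signal rise over negative controls twice the positive control's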
hIAP activ – human IAP activation | 0.16% of 330,000 active | activation factor at 10 µM | purified human IAP, CDP-Star luminescence, 30 min; active compounds read high; 1 = vehicle-only enzyme, 0 = enzyme-free background | AID 2524;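 active means activation factor of the enzyme at least 2-fold when tested at 20 µM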
mIAP inh conf – mouse IAP inhibition confirmation; 4.7% of 11,000 active; inhibition, % at 10 µM; shares compounds with mIAP block; purified mouse IAP, CDP-Star luminescence, 30 min;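 active means inhibition of at least 40% at 10 µM in either of the two replicates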;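 further: plate controls were DMSO wells with enzyme for no effect and buffer wells lacking enzyme for full effect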
* marks the source's active call; other numbers are inactive results; · = no result shown.

SMILES	mIAP act	hIAP block	bIAP inh	mIAP block	bIAP act	hIAP activ	mIAP inh conf
O=C1NC(=O)N(c2ccc3c(c2)OCO3)C(=O)/C1=C/c1cccs1	0.28	6	3	72*	1	0.94	76*
Cc1ccc(N2C(=O)/C(=C/c3ccc(CN(CCC#N)S(C)(=O)=O)o3)C(=O)NC2=S)cc1	0.53	6	-1	47*	1	0.94	44*
O=C1NC(=S)NC(=O)C1=Cc1ccc2c(c1)CCN2CCCCl	0.34	-2	·	66*	·	1	73*
CC(C)N1CCC2(CC1)NC(CO)(CO)CO2	1	-6	-3	0	1	1.1	·
COc1ccc(OC)c(N2C(=O)/C(=C/c3ccco3)C(=O)NC2=S)c1	0.58	4	·	42*	·	0.96	58*
CCOC(=O)C(=O)NC1CCSC1=O (centres undefined)	0.87	-3	22	13	0.8	1	·
NC(Cc1cc(O)c(O)cc1O)C(=O)O (centres undefined)	0.17	-17	·	84*	·	1.2	88*
CN1CC(C(=O)c2ccc(Cl)cc2)C(c2ccccc2F)C1 (centres undefined)	0.58	-7	0	42*	1	1.1	·
O=C1NC(=O)N(Cc2ccccc2)C(=O)/C1=C\C=C\c1ccco1	0.63	-9	5	37	1	1.1	·
Cc1ccc(-c2nc(N3CCOCC3)s[n+]2-c2ccccc2)cc1	·	·	8	·	0.9	·	·
CCOC(=O)c1c(-n2c(C)cc(C=C3C(=O)NC(=S)NC3=O)c2C)sc2c1CCCC2	0.49	-2	·	51*	0.5	1	·
O=C(NC1CC2CCCC(C1)N2)c1ccccc1 (centres undefined)	1.1	-22	·	-7	·	1.2	·
O=C1NC(=O)N(Cc2ccco2)C(=O)/C1=C\c1cccn1CCOc1ccc(Cl)cc1	0.51	-12	15	49*	0.9	1.1	50*
O=C1NC(=S)NC(=O)C1C/C=C/c1ccccc1	0.58	5	-5	42*	1	0.95	·
O=C1NC(=O)N(Cc2ccco2)C(=O)/C1=C/c1ccc(-c2cccc([N+](=O)[O-])c2)o1	0.39	14	15	61*	0.9	0.86	68*
Cc1ccc(S(=O)(=O)N[C@@H](CCCCN)C(=O)CCl)cc1	1	-2	·	-2	·	1	·
Cc1ccc(N2C(=O)NC(=O)/C(=C\C=C\c3ccco3)C2=O)cc1	0.64	-2	·	36	·	1	·
CCN(CC)c1ccc(/C=C2\C(=O)NC(=O)N(CC3CCCO3)C2=O)cc1 (centres undefined)	0.89	5	·	11	0.2	0.95	·
CN1C2CCC1C(C(=O)O)C(O)C2 (centres undefined)	1.1	-26	·	-7	·	1.3	·
